Measured values from ChEMBL document CHEMBL4610036, “Discovery of small molecule antagonists of chemokine receptor CXCR6 that arrest tumor growth in SK-HEP-1 mouse xenografts as a model of hepatocellular carcinoma” (Bioorg Med Chem Lett, 2020).
The source made the active and inactive calls. The rule behind the calls is not given here.

Tests used:
[1] = target: T1, C-X-C chemokine receptor type 6 (Homo sapiens, UniProt O00574); experiment: Antagonist activity at Prolink-tagged human CXCR6 receptor assessed as inhibition of CXCL16-induced beta-arrestin recruitment by DiscoveRx cell based assay
Target sequence in this assay (O00574 whole entry): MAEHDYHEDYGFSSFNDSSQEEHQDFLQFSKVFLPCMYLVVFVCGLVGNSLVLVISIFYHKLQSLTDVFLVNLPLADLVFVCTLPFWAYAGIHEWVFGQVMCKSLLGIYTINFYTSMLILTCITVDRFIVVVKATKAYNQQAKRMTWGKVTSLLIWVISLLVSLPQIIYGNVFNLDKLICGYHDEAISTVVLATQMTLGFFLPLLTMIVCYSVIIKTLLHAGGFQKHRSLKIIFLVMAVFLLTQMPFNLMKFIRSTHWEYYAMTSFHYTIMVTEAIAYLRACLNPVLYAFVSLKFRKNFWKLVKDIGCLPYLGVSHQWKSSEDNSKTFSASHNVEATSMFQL

[2] = target: T1, C-X-C chemokine receptor type 6; experiment: Antagonist activity at Prolink-tagged human CXCR6 receptor assessed as inhibition of CXCL16-induced beta-arrestin recruitment by DiscoveRx cell based assay relative to control; parameters: concentration or dose not given beside the values
Outline: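 CXCR6 β-arrestin cells in assay media without G418/hygromycin, 800 cells/well, grown overnight at 37 °C; compounds added acoustically (DMSO ≤0.3%), then 20 nM CXCL16 (final) for 90 min at 37 °C. PathHunter luminescence read. Normalized between CXCL16-alone and no-ligand wells; four-parameter fit with Hill slope fixed at 1; at least two runs on different days, averaged pIC50 ± SD.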
Target sequence in this assay (O00574 whole entry, looked up): as the sequence (O00574 whole entry) above

[3] = target: T1, C-X-C chemokine receptor type 6; experiment: Antagonist activity at Prolink-tagged human CXCR6 receptor assessed as inhibition of forskolin-induced cAMP accumulation by DiscoveRx cell based assay; type: functional
Outline: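 Lance Ultra TR-FRET cAMP assay in CXCR6 β-arrestin cells, 500 cells/well in OptiMEM/2% FBS, grown overnight. Compound added, then forskolin (2.5 mM stock) in HBSS/HEPES/BSA/RO-20-1724 with or without 20 nM CXCL16, 30 min at room temperature. Eu-cAMP tracer and ULight anti-cAMP antibody added, read after 30 min. Curve fit with Hill slope 1; ≥2 independent runs.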
Target sequence in this assay (O00574 whole entry): as above

[4] = target: T1, C-X-C chemokine receptor type 6; experiment: Antagonist activity at Prolink-tagged human CXCR6 receptor assessed as inhibition of forskolin-induced cAMP accumulation by DiscoveRx cell based assay relative to control; type: functional; parameters: concentration or dose not given beside the values
Outline: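 CXCR6 β-arrestin cells in OptiMEM with 2% FBS, 500 cells/well, grown overnight; compounds added, then forskolin with 20 nM CXCL16 (stock concentrations) in HBSS/HEPES/BSA with RO-20-1724, 30 min at room temperature. cAMP read by LANCE Ultra TR-FRET after a further 30 min. Hill slope fixed at 1; at least two runs on different days, averaged pIC50 ± SD.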
Target sequence in this assay (O00574 whole entry, looked up): as the sequence (O00574 whole entry) above

[5] = target: T2, C-C chemokine receptor type 6 (Homo sapiens, UniProt P51684); experiment: Antagonist activity at human CCR6
T2 sequence (P51684 whole entry): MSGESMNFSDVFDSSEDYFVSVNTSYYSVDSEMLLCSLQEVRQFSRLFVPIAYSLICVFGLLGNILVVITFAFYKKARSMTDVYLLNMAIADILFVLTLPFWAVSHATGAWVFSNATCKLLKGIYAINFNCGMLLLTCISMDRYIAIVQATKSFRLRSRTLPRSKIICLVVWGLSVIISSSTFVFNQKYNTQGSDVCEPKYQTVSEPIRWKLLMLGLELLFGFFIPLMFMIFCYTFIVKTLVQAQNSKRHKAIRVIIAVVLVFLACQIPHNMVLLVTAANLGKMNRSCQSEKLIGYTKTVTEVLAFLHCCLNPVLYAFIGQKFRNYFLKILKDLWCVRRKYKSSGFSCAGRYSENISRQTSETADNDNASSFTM

[6] = target: T3, C-X-C chemokine receptor type 5 (Homo sapiens, UniProt P32302); experiment: Antagonist activity at human CXCR5
T3 sequence (P32302 whole entry): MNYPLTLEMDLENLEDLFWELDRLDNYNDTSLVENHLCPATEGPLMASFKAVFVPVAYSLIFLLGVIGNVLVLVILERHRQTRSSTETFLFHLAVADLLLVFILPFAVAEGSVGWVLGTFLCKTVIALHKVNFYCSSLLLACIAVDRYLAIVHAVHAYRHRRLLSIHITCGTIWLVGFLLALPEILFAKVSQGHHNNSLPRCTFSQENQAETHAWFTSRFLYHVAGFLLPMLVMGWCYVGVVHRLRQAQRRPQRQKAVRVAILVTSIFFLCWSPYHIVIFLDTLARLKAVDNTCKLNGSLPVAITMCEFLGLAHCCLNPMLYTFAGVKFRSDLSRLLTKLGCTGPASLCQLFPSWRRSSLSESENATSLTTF

[7] = target: C-X-C chemokine receptor type 4 (Homo sapiens, UniProt P61073); experiment: Antagonist activity at human CXCR4
[8] = target: T4, C-X-C chemokine receptor type 6 (Mus musculus, UniProt Q9EQ16); experiment: Antagonist activity at mouse CXCR6 by DiscoveRx cell based beta-arrestin assay
T4 sequence (Q9EQ16 whole entry): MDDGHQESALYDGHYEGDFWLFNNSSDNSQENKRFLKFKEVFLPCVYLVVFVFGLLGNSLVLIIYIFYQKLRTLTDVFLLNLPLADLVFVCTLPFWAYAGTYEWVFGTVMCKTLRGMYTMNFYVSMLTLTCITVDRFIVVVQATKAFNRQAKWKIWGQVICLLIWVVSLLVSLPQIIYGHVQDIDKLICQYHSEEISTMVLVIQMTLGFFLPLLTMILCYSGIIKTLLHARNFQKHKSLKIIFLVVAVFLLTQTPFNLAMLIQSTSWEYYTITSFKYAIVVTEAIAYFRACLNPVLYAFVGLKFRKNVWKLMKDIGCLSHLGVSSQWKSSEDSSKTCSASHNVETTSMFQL

[9] = target: T1, C-X-C chemokine receptor type 6; experiment: Inhibition of CXCR6-mediated cell invasion in human SKHEP1 cells after 72 hrs by transwell assay; type: cell-based; conditions: SK-HEP1
Outline: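 SK-HEP-1 cells, 100k/well in 0.2% FBS, seeded in upper chamber of a chemotaxis plate coated with matrigel (250 μg/ml). CXCL16 (0.6 μg/ml) in lower chamber; compound in both chambers. Kept at 37 °C, 5% CO2 and imaged hourly in IncuCyte. Migration quantified as confluence from phase-contrast images.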
Target sequence in this assay (O00574 whole entry, looked up): as the sequence (O00574 whole entry) above

[10] = Ratio of solubility of compound in aqueous buffer at pH 5 to 7.4 to IC50 for Prolink-tagged human CXCR6 receptor by DiscoveRx cell based assay; type: physicochemical
[11] = Stability in mouse plasma; type: ADME, cell-free
[12] = Stability in human plasma; type: ADME, cell-free
[13] = Toxicity in human liver microsomes; parameters: species or system Microsome
[14] = Drug metabolism in human liver microsomes incubated up to 1 hr; type: ADME, Microsome; conditions: read-out: Drug metabolism
Outline: (§1)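 Liver microsomes (1.0 mg/mL) preincubated with compound (1 μM final) for 10 min at 37 °C. Reaction started with NADPH-generating system (NADP+, glucose-6-phosphate, G6PDH, MgCl2) in 100 mM potassium phosphate, pH 7.4. Sampled at 0, 5, 15, 30 and 60 min; percent remaining at 1 hr reported.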

[15] = Drug metabolism in mouse liver microsomes incubated up to 1 hr; type: ADME, Microsome; conditions: read-out: Drug metabolism; outline: as §1
[16] = Clearance in mouse at 5 mg/kg, iv; type: ADME, organism-based; conditions: in vivo
[17] = Volume of distribution at steady state in mouse at 5 mg/kg, iv; type: ADME, organism-based; conditions: in vivo, read-out: Vdss
[18] = Half life in mouse at 5 mg/kg, iv; type: ADME, organism-based; conditions: in vivo
[19] = Cmax in mouse at 10 mg/kg, po; type: ADME, organism-based; parameters: dose 10 mg/kg, route oral; conditions: in vivo
Outline: (§2)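 Mice dosed orally by gavage, dose volume set by morning body weight. Serial blood samples (~30 μl) from submandibular or saphenous vein into K2EDTA. Plasma separated by centrifugation at 3000 g, stored at −70 °C, analysed by LC/MS/MS.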

[20] = Half life in mouse at 10 mg/kg, po; type: ADME, organism-based; conditions: in vivo; outline: as §2
[21] = AUC in mouse at 10 mg/kg, po; type: ADME, organism-based; conditions: in vivo; outline: as §2
SK-HEP1 [22] = experiment: Toxicity in human SKHEP1 cells assessed as effect on cell viability after 72 hrs; type: cell-based; conditions: sk-hep1, 72 h
[23] = Toxicity in NOD/SCID mouse xenografted with human SKHEP1 cells assessed as animal death at 30 to 60 mg/kg, po administered on day 4 to day 30 post-tumor cell inoculation; type: organism-based, SK-HEP1; conditions: in vivo
[24] = Toxicity in NOD/SCID mouse xenografted with human SKHEP1 cells assessed as effect on behavior phenotypes at 30 to 60 mg/kg, po administered on day 4 to day 30 post-tumor cell inoculation; type: organism-based, SK-HEP1; conditions: in vivo
SK-HEP1 [25] = experiment: Antitumor activity against human SKHEP1 cells xenografted in NOD/SCID mouse assessed as tumor weight at 30 mg/kg, po administered on day 4 to day 30 post-tumor cell inoculation (reference value: 151 +/- 66 mg); type: functional
SK-HEP1 [26] = experiment: Antitumor activity against human SKHEP1 cells xenografted in NOD/SCID mouse assessed as tumor weight at 60 mg/kg, po administered on day 4 to day 30 post-tumor cell inoculation (reference value: 151 +/- 66 mg); type: functional
SK-HEP1 [27] = experiment: Antitumor activity against human SKHEP1 cells xenografted in NOD/SCID mouse assessed as inhibition of tumor growth at 30 to 60 mg/kg, po administered on day 4 to day 30 post-tumor cell inoculation; type: functional, organism-based
[28] = Toxicity in NOD/SCID mouse xenografted with human SKHEP1 cells assessed as animal weight at 30 to 60 mg/kg, po administered on day 4 to day 30 post-tumor cell inoculation; type: organism-based, SK-HEP1; conditions: in vivo
[29] = tested on: CXCR6 receptor (Prolink-tagged, human); experiment: Safety index, ratio of LC50 for toxicity in human liver microsomes to IC50 for Prolink-tagged human CXCR6 receptor; conditions: read-out: Ratio LC50/IC50

Sequence of C-X-C chemokine receptor type 4 (P61073 whole entry): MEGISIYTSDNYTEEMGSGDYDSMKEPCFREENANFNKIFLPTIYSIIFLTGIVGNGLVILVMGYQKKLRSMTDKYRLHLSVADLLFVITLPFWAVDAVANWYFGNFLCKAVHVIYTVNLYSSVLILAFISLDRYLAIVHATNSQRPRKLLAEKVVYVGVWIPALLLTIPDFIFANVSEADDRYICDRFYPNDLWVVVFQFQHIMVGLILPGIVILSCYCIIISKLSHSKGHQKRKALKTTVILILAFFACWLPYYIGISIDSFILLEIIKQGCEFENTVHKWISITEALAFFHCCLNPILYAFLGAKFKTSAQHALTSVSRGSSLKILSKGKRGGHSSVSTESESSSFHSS

Question: Which IC50 [1] does the source give for `COc1cc(C(=O)N[C@@H]2C[C@H]3CCC[C@@H](C2)N3CC(=O)Nc2ccccc2Cl)cc(OC)c1OC` here?
Answer: Its IC50 is 140 nM.

Question: And the inhibition ([2]; concentration not given here)?
Answer: The inhibition was 100%.

Question: And the IC50 [3]?
Answer: Its IC50 is 1400 nM.

Question: And the inhibition ([4]; concentration not given here)?
Answer: The inhibition was 102%.

Question: What about the IC50 [5] of the same compound?
Answer: Its IC50 is > 80000 nM.

Question: And the IC50 [6]?
Answer: The IC50 was > 80000 nM.

Question: What about the IC50 [7] of the same compound?
Answer: The IC50 was > 80000 nM.

Question: And the IC50 [8]?
Answer: Its IC50 is 18000 nM.

Question: Which results are given for `O=C(CN1[C@@H]2CCC[C@H]1C[C@H](NC(=O)c1ccccc1)C2)Nc1ccccc1`?
Answer: IC50 [1]: > 40000 nM; inhibition [2]: inactive; IC50 [3]: > 80000 nM; inhibition [4]: inactive; inhibition [9]: inactive

Question: Which IC50 [1] does the source give for `COc1cc(C(=O)N[C@@H]2C[C@H]3CCC[C@@H](C2)N3Cc2nc3c(Cl)cccc3s2)cc(OC)c1OC` here?
Answer: The IC50 was 130 nM.

Question: And the inhibition ([2]; concentration not given here)?
Answer: The inhibition was 103%.

Question: And the IC50 [3]?
Answer: The IC50 was 900 nM.

Question: What about the inhibition ([4]; concentration not given here) of the same compound?
Answer: The inhibition was 95%.

Question: What about the inhibition [9] of the same compound?
Answer: The inhibition was “Active”.

Question: With `COc1cc(C(=O)N[C@@H]2C[C@H]3CCC[C@@H](C2)N3Cc2nc3c(C(F)(F)F)cccc3s2)cc(OC)c1OC` as the compound, how does the IC50 [1] read?
Answer: Its IC50 is 40 nM.

Question: And the inhibition ([2]; concentration not given here)?
Answer: The inhibition was 103%.

Question: And the inhibition ([4]; concentration not given here)?
Answer: Its inhibition is 98%.

Question: What about the Ratio [10] of the same compound?
Answer: Its Ratio is “>= 10”.

Question: What about the Stability [11] of the same compound?
Answer: Its Stability is “Stable”.

Question: What about the Stability [12] of the same compound?
Answer: Its Stability is “Stable”.

Question: And the LC50 [13]?
Answer: Its LC50 is “>= 25 uM”.

Question: What about the metabolised at 1 h [14] of the same compound?
Answer: Its metabolised at 1 h is 100%.

Question: What about the metabolised at 1 h [15] of the same compound?
Answer: The metabolised at 1 h was 100%.

Question: What about the clearance [16] of the same compound?
Answer: Its clearance is 28.4 mL/min/kg.

Question: And the Vd [17]?
Answer: Its Vd is 3.32 L/kg.

Question: What about the half-life [18] of the same compound?
Answer: Its half-life is 1.58 h.

Question: What about the Cmax [19] of the same compound?
Answer: The Cmax was 798 ng/mL.

Question: And the half-life [20]?
Answer: Its half-life is 2.82 h.

Question: What about the AUC [21] of the same compound?
Answer: Its AUC is 2050 ng·h/mL.

Question: And the Activity (SK-HEP1 [22])?
Answer: The Activity was “Non-Toxic”.

Question: What about the inhibition [9] of the same compound?
Answer: Its inhibition is “Dose-dependent effect”.

Question: And the Activity [23]?
Answer: The Activity was “Non-Toxic”.

Question: What about the Activity [24] of the same compound?
Answer: The Activity was “Non-Toxic”.

Question: And the Activity (SK-HEP1 [25])?
Answer: The Activity was 59 mg.

Question: What about the Activity (SK-HEP1 [26]) of the same compound?
Answer: Its Activity is 55 mg.

Question: What about the IC50 [8] of the same compound?
Answer: Its IC50 is > 40000 nM.

Question: What about the Activity (SK-HEP1 [27]) of the same compound?
Answer: The Activity was “Active”.

Question: And the Activity [28]?
Answer: The Activity was “Non-Toxic”.

Question: What about the selectivity ratio [29] of the same compound?
Answer: The selectivity ratio was > 40.
